Screening results deposited in PubChem BioAssay by Johns Hopkins Ion Channel Center.
A selection: hits, their analogues and other compounds. The true share with any hit is near 2.3%.
TRPC6 inhibitor: inhibitors of mouse TRPC6 channel; Q61143; HEK293-TRPC6, membrane potential dye, ACh-evoked depolarization; active compounds read low; B-score at 10 µM; hit rate 1.1% among 310,000; AID 2553;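 active = B-score under library mean minus 3 SD, initial fluorescence not abnormally high, positive integrated signal ratio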;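 also: B-score derived from integrated fluorescence ratio over the kinetic read; more negative B-score means stronger inhibition of depolarization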
TRPC4 potent: allosterically enhances the mouse TRPC4 cation channel | B-score at 10 µM | HEK293 TRPC4beta/mu-opioid, DAMGO EC20, Fluo-4 Ca2+ flux; active compounds read high | Q9QUQ5 | hit rate 0.42% among 310,000;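 active = B-score of calcium response area above 5 SD of library B-scores, with initial fluorescence ratio within 5 SD of library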;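 also: B-score of integrated fluorescence ratio over time as area under calcium response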
TRPC6 act: activators of mouse TRPC6 channel; Q61143; HEK293-TRPC6 membrane potential dye fluorescence; active compounds read high; B-score at 10 µM; hit rate 0.13% among 310,000;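 active = B-score of the integrated fluorescence ratio above library mean plus 3 SD, and starting fluorescence ratio within library mean plus 5 SD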;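 also: higher score means more depolarization so channel activation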
TRPC4 block: TRPC4 (mouse) channel inhibition | Q9QUQ5 | HEK293 TRPC4beta/mu-opioid, DAMGO-evoked Fluo4 calcium flux; active compounds read low | B-score at 10 µM | hit rate 0.39% among 300,000 | AID 2247;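 active = B-score over 3 SD under the library average, no early fluorescence shift, positive overall ratio signal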
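test system = HEK293 cells with stable TRPC4beta plus mu-opioid receptor expression | detection = Fluo4 Ca2+ flux fluorescence | read-out = integrated fluorescence ratio relative to baseline, converted to per-well B score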
TRPC4 agonist: activators of mouse TRPC4 channel; hit rate 0.49% among 310,000; B-score at 10 µM; HEK293 TRPC4beta/mu-opioid, Fluo4 calcium fluorescence; active compounds read high; AID 2237;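 active = B-score above 5 SD of library B-scores, and initial fluorescence ratio not above library mean plus 5 SD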;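 also: positive B-score marks a calcium rise read as TRPC4 activation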
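Technique: kinetic Fluo4 calcium fluorescence; Test system: TRPC4beta and mu-opioid receptor HEK293 stable cells; Measure: B-scored integrated calcium fluorescence ratio; Benchmarks: low control buffer alone, high control maximal DAMGO; Schedule: 45 min room-temperature Fluo4 loading, 110 s read.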
* marks the source's active call; other numbers are inactive results.

`Cc1ccccc1OCCCCN1CCCCC1` gave TRPC6 inhibitor inactive, TRPC4 potent inactive, TRPC6 act inactive, TRPC4 block inactive and TRPC4 agonist inactive.
`CCN(CC)CCCNC(=O)c1ccc2c(Cl)c3c(nc2c1)CCCC3` gave TRPC6 inhibitor inactive, TRPC4 potent inactive, TRPC6 act inactive, TRPC4 block inactive and TRPC4 agonist inactive.
Cc1[nH]nc(N)c1N=Nc1ccc(Br)cc1 was read as TRPC6 inhibitor -5.6*, TRPC4 potent inactive, TRPC6 act inactive, TRPC4 block inactive and TRPC4 agonist inactive.
For Clc1ccc(CONc2ncnc3nonc23)c(Cl)c1 the results were TRPC6 inhibitor inactive, TRPC4 potent 30*, TRPC6 act inactive, TRPC4 block inactive and TRPC4 agonist inactive.
`O=C(Cc1nc2ccccc2[nH]1)c1ccc([N+](=O)[O-])cc1` gave TRPC6 inhibitor inactive, TRPC4 potent inactive, TRPC6 act inactive, TRPC4 block -6* and TRPC4 agonist inactive.
CCn1c(=O)[nH]c(=O)c2c(N)c(C(=O)c3cc(F)ccc3F)sc21 was read as TRPC6 inhibitor inactive, TRPC4 potent 10*, TRPC6 act inactive, TRPC4 block inactive and TRPC4 agonist inactive.
For COc1ccc(Cn2nnnc2C(c2cc3cc(C)ccc3[nH]c2=O)N2CCN(C)CC2)cc1 (stereo not given) the results were TRPC6 inhibitor inactive, TRPC4 potent inactive, TRPC6 act inactive, TRPC4 block -7* and TRPC4 agonist inactive.
Screening CC(C)CN1C2CCCC1CC(NC(=S)NCc1ccco1)C2 (stereo not given) returned TRPC6 inhibitor inactive, TRPC4 potent inactive, TRPC6 act inactive, TRPC4 block inactive and TRPC4 agonist inactive.
For O=C1/C(=C/c2ccc([N+](=O)[O-])cc2)C=C(c2ccccc2)N1c1ccc(O)cc1 the results were TRPC6 inhibitor -5.2*, TRPC4 potent inactive, TRPC6 act inactive, TRPC4 block inactive and TRPC4 agonist inactive.
O=C(c1ccco1)N1CCN(c2ccc([N+](=O)[O-])cc2Cl)CC1 was read as TRPC6 inhibitor inactive, TRPC4 potent inactive, TRPC6 act inactive, TRPC4 block inactive and TRPC4 agonist inactive.
Screening O=[N+]([O-])c1cc(C(F)(F)F)ccc1NC1CCN(Cc2ccccc2)CC1 returned TRPC6 inhibitor inactive, TRPC4 potent inactive, TRPC6 act inactive, TRPC4 block inactive and TRPC4 agonist inactive.
`CCCSc1nnc2n(-c3ccccc3OC)c(=O)c3c4c(sc3n12)CCC4` gave TRPC6 inhibitor inactive, TRPC4 potent inactive, TRPC6 act inactive, TRPC4 block inactive and TRPC4 agonist inactive.
CCOC(=O)C1CCCN(Cc2c(C(=O)N3CCCCC3)nc3c(C)cccn23)C1 (stereo not given) was read as TRPC6 inhibitor inactive, TRPC4 potent inactive, TRPC6 act inactive, TRPC4 block inactive and TRPC4 agonist inactive.
Cc1cc(Cl)ccc1OC(C)C(=O)Nc1cnn(CCCC(=O)O)c1 (stereo not given) was read as TRPC6 inhibitor inactive, TRPC4 potent inactive, TRPC6 act inactive, TRPC4 block inactive and TRPC4 agonist inactive.
`CCN(C(=O)c1ccc2c(c1)OCO2)C1CCS(=O)(=O)C1` (stereo not given) gave TRPC6 inhibitor inactive, TRPC4 potent inactive, TRPC6 act inactive, TRPC4 block inactive and TRPC4 agonist inactive.
CCCc1[nH]nc2c1C(CCc1ccccc1)C(C#N)=C(N)O2 (stereo not given) was read as TRPC6 inhibitor inactive, TRPC4 potent 13*, TRPC6 act inactive, TRPC4 block inactive and TRPC4 agonist inactive.
For COc1ccc(C(CNC(=O)C2CC2)N(C)C)cc1 (stereo not given) the results were TRPC6 inhibitor inactive, TRPC4 potent inactive, TRPC6 act inactive, TRPC4 block inactive and TRPC4 agonist inactive.
For COc1cccc(CN2CCNC(=O)C2CC(=O)NCCc2ccccn2)c1 (stereo not given) the results were TRPC6 inhibitor inactive, TRPC4 potent inactive, TRPC6 act inactive, TRPC4 block inactive and TRPC4 agonist 54*.
For COc1ccc(C2C(C#N)=C(N)N(c3sc4c(c3C#N)CCCC4)C3=C2C(=O)CC(C)(C)C3)cc1 (stereo not given) the results were TRPC6 inhibitor inactive, TRPC4 potent inactive, TRPC6 act inactive, TRPC4 block -5* and TRPC4 agonist inactive.
Screening Cc1cccc(C(=O)Nc2ccc(C(=O)N/N=C/c3ccc(C)o3)cc2)c1 returned TRPC6 inhibitor inactive, TRPC4 potent inactive, TRPC6 act inactive, TRPC4 block inactive and TRPC4 agonist inactive.
For CCN(CC)CCCNC(=O)c1cc2c(-c3cccc(OC)c3)nn(C)c2s1 the results were TRPC6 inhibitor inactive, TRPC4 potent 13*, TRPC6 act inactive, TRPC4 block inactive and TRPC4 agonist 79*.
`Cc1nn(C)c(C)c1Sc1ccc(Br)cc1` gave TRPC6 inhibitor inactive, TRPC4 potent inactive, TRPC6 act inactive, TRPC4 block -6* and TRPC4 agonist inactive.
For NC(=O)c1nsc(C(=O)N(Cc2ccccc2Cl)C(C(=O)NCC2CCCO2)c2ccc(O)cc2)c1N (stereo not given) the results were TRPC6 inhibitor inactive, TRPC4 potent inactive, TRPC6 act inactive, TRPC4 block -8* and TRPC4 agonist inactive.
For Cc1ccc(CC(=O)Nc2nnc(-c3ccc(F)cc3)o2)c(C)c1 the results were TRPC6 inhibitor inactive, TRPC4 potent inactive, TRPC6 act inactive, TRPC4 block inactive and TRPC4 agonist inactive.
Cc1csc2c(N3CCN(C(=O)Nc4ccc(OC(F)(F)F)cc4)CC3)ncnc12 was read as TRPC6 inhibitor inactive, TRPC4 potent inactive, TRPC6 act inactive, TRPC4 block inactive and TRPC4 agonist 98*.
For CCCC(=O)N/C(N)=N/c1nc(C)c2cc(C)ccc2n1 the results were TRPC6 inhibitor inactive, TRPC4 potent inactive, TRPC6 act inactive, TRPC4 block inactive and TRPC4 agonist inactive.
For Cc1cc(Oc2ccc(C(C)(C)C)cc2)nc(N2CCOCC2)n1 the results were TRPC6 inhibitor inactive, TRPC4 potent 18*, TRPC6 act inactive, TRPC4 block inactive and TRPC4 agonist inactive.
For CCC1(c2ccc(F)cc2)NC(=O)N(CC(=O)Nc2cccc(S(=O)(=O)N3CCCCC3)c2)C1=O (stereo not given) the results were TRPC6 inhibitor inactive, TRPC4 potent 12*, TRPC6 act inactive, TRPC4 block inactive and TRPC4 agonist inactive.
For Cc1nn(-c2cc(C(F)(F)F)ccc2Cl)c2nc(C(F)(F)F)[nH]c(=O)c12 the results were TRPC6 inhibitor inactive, TRPC4 potent inactive, TRPC6 act inactive, TRPC4 block inactive and TRPC4 agonist inactive.
O=C(NC(Cc1ccccc1)C(=O)NCCc1ccccn1)c1ccccc1 (stereo not given) was read as TRPC6 inhibitor inactive, TRPC4 potent inactive, TRPC6 act inactive, TRPC4 block inactive and TRPC4 agonist inactive.
`Clc1cccc(OCCOCCN2CCNCC2)c1Cl` gave TRPC6 inhibitor inactive, TRPC4 potent inactive, TRPC6 act inactive, TRPC4 block inactive and TRPC4 agonist 44*.
